From PubChem BioAssay come the findings set out here.

The nature of assay [1]: reducers of endogenous Her2 protein level, primary screen, SKBR3 breast tumor cells, AlphaScreen, ATP viability (AID 461;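 active = Her2 level under about 52% in both replicate screens, with viability over 70% of control, limit read from the data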;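 for Her2 level: lower value means less Her2 protein in the cells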;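 for viability: percent of carrier control wells set as 100% viability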). To be noted: 18-24 h, measured here: SKBR3 viability, ATP luminescence, at 10 µM.
For assay [2], the target named is Receptor tyrosine-protein kinase erbB-2 (Homo sapiens) (UniProt P04626). Described as above. As to conditions: 18-24 h, at 10 µM, stronger effect = lower value.
Receptor tyrosine-protein kinase erbB-2 (Homo sapiens), sequence (P04626 whole entry, looked up): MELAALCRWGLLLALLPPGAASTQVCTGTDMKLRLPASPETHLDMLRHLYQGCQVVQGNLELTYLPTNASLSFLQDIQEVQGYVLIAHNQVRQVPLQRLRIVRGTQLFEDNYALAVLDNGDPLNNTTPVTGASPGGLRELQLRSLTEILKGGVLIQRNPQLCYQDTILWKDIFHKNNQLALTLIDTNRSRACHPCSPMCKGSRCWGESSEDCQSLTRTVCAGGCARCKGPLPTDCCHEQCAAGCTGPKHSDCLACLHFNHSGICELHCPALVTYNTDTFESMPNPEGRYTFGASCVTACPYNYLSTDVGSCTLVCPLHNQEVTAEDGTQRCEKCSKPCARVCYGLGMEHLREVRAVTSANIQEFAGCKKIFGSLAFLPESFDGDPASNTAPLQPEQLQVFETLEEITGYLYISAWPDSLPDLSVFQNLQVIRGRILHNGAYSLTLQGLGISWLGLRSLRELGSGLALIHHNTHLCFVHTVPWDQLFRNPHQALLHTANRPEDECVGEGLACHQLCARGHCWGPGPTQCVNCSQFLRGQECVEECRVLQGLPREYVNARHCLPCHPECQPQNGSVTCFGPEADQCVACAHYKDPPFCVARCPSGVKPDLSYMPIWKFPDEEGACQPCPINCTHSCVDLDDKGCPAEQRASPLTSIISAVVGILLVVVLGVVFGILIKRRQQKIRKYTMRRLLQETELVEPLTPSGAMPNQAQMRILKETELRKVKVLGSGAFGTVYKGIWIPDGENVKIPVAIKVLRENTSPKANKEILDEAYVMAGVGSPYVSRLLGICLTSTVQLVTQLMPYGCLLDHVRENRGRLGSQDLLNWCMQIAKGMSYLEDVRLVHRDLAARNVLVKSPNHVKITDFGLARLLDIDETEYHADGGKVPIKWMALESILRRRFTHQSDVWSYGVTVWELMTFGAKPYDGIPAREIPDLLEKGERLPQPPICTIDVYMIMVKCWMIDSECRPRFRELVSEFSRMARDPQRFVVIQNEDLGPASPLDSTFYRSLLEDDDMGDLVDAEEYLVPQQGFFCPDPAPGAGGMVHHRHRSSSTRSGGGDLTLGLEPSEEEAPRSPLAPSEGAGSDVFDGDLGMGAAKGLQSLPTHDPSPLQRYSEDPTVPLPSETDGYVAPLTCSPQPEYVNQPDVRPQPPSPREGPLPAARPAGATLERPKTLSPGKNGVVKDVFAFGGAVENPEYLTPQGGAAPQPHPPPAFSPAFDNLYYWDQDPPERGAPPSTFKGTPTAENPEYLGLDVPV
Assay [3] is described as follows: SK-BR-3 cell growth inhibitors, pilot screen, 24 h, human (AID 572;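 active = viability at or below 10% of carrier control in both of two separate runs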;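 note: compound exposure lasted between 18 and 24 h rather than exactly 24 h; 100% = carrier-treated control wells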). To be noted: SK-BR-3 viability, CellTiter-Glo luminescence, at 10 µM, stronger effect = lower value. In general terms: In ATP-based viability assays light output follows the ATP content of the culture.
Assay [4] in a line: HUVEC growth inhibition – cell-based, human, primary screen (AID 575;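 active = viability at or below 30% in both replicate assays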;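 note: 100% = median of untreated cell wells with 0.1% DMSO on each plate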). As to conditions: HUVEC proliferation, CellTiter-Glo luminescence, 72 h; at 10 µM; stronger effect = lower value. Summed up:
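System: primary human umbilical vein endothelial cells; Quantity: 1250 endothelial cells in each well; Buffer or medium: supplemented EBM, 2% fetal bovine serum; Doses: one dose, 10 µM final, 0.1% DMSO; Incubation: 72 h compound incubation; Technique: ATP-based CellTiter-Glo luminescent read; Evaluation: percent of median DMSO-control luminescence; Controls: vehicle and MePR control wells.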

The nature of assay [5]: growth inhibitors of H69AR lung tumor, primary screen, human, duplicate replicates (AID 580).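 Note: 100% = mean luminescence of untreated wells and 0% = no signal.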 As to conditions: H69AR lung tumor cells viability, ATP luminescence, 72 h; at 10 µM; stronger effect = lower value.
Assay [6] in a line: reversal of MRP1-mediated doxorubicin resistance, pilot screen, H69AR cells, doxorubicin co-treatment (AID 601;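 active = viability loss from added drug above about 55%, and viability with drug at most 40%, in both replicates, limit read from the data, passing the limit was not always enough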). As to conditions: CellTiter-Glo, 72 h, at 10 µM; for differential viability (reversal): stronger effect = higher value.
A short description of assay [7]: 384-well plate pilot, post-Golgi transport modulator project, inhibition of yeast transport mutant growth (AID 636; in the data active = inhibition above about 31%). As to conditions: absorbance 615 nm, about 18 h, stronger effect = higher value.
Assay [8] is described as follows: growth suppression of yeast trafficking mutant, preliminary HTS, modulators of trafficking downstream of Golgi apparatus project, 1536-format plate, OD 615 nm (AID 637; in the data active = inhibition above about 30%). To be noted: yeast transport mutant growth, absorbance 615 nm, 18 h; stronger effect = higher value.
Where [9] appears, read: H69AR cells + 2 uM doxorubicin, measured here: viability with 2 uM doxorubicin, stronger effect = lower value.
Where [10] appears, read: H69AR cells, compound alone cytotoxicity.

SMILES strings stand for the structures. Calls of active or inactive are those of the source.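 Rule for the calls, unless noted: active = viability at or under a set limit in both replicates, limit being median viability minus 3 SD (cut at about 48% in these data, passing the limit was not always enough); inconclusive = at or under the limit in just one replicate; inactive = at or above the limit in both replicates.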

The viability is a read-out of living cells in per cent, often relative to untreated cells. In general, inhibition refers to the relative decrease from the control value, in per cent. Consider `CCOC(=O)c1[nH]c(C)c(C(=O)Nc2ccc(C)c(Cl)c2)c1C`, for which the viability is 94% in assay [1]; 94% (inactive) in assay [3]; 61.4% (inactive) in assay [4]; 28.6% (active) in assay [5]; 57.6% in assay [6] (setting [9]); 28.6% in assay [6] (setting [10]). For the same molecule, the Her2 level in assay [2] was 88% (inactive). Further, the differential viability (reversal) in assay [6] (H69AR cells + 2 uM doxorubicin) is -29% (inactive). Further, the inhibition was -5.53% (inactive) in assay [7] and -2.7% (inactive) in assay [8].

Turning to `O=C(CN(Cc1ccco1)C(=O)CNS(=O)(=O)c1ccc(F)cc1)NCCc1ccccc1`, the viability is 78% in assay [1]; 78% (inactive) in assay [3]; 85.8% (inactive) in assay [4]; 91.9% (inactive) in assay [5]; 91% in assay [6] (setting [9]); 91.9% in assay [6] (setting [10]). The Her2 level in assay [2] was 91.5% (inactive). The differential viability (reversal) in assay [6] (H69AR cells + 2 uM doxorubicin) is 0.9% (inactive). Also, the inhibition in assay [7] was -6.35% (inactive); in assay [8], -2.79% (inactive).

Turning to `NC1=NC(c2ccc(Cl)cc2)n2c(nc3ccccc32)N1` (stereo not given), the viability was 96% in assay [1]; 96% (inactive) in assay [3]; 84.9% (inactive) in assay [4]; 78.4% (inactive) in assay [5]; 89.3% in assay [6] (setting [9]); 78.4% in assay [6] (setting [10]). For the same molecule, the Her2 level in assay [2] was 86% (inactive). In addition, in assay [6] (H69AR cells + 2 uM doxorubicin), the differential viability (reversal) was -10.8% (inactive). Also, the results for the inhibition in assay [7] and in assay [8] were -5.13% (inactive) and -0.73% (inactive), respectively.

As to `O=C(c1ccco1)N1CCN(c2ccc(Cl)cc2)CC1`, the viability is 86% in assay [1]; 86% (inactive) in assay [3]; 95.6% (inactive) in assay [4]; 99.8% (inactive) in assay [5]; 80.8% in assay [6] (setting [9]); 99.8% in assay [6] (setting [10]). Also, the Her2 level in assay [2] was 116% (inactive). In assay [6] (H69AR cells + 2 uM doxorubicin), the differential viability (reversal) is 19.1% (inactive). For the same molecule, the inhibition in assay [7] was -0.93% (inactive); in assay [8] it was -5.4% (inactive).

With `CCOC(=O)c1ccc(N2C(=O)CC(N(C)CCc3ccc(OC)c(OC)c3)C2=O)cc1` (stereo not given), the viability in assay [1] was 102%; in assay [3] it was 102% (inactive); in assay [4] it was 101% (inactive); in assay [5] it was 96.8% (inactive); in assay [6] (setting [9]) it was 84.7%; in assay [6] (setting [10]), 96.8%. The Her2 level in assay [2] is 123% (inactive). Also, the differential viability (reversal) in assay [6] (H69AR cells + 2 uM doxorubicin) was 12.1% (inactive). Further, the results for the inhibition in assay [7] and in assay [8] were -2.73% (inactive) and -8.83% (inactive), respectively.

Consider `NC(=O)CSc1nnc(-c2ccc(O)cc2)n1Cc1ccco1`, for which the viability in assay [1] is 108%; in assay [3] it was 108% (inactive); in assay [4], 105% (inactive); in assay [5], 98.6% (inactive); in assay [6] (setting [9]), 89.3%; in assay [6] (setting [10]), 98.6%. In assay [2], the Her2 level was 102% (inactive). Further, the differential viability (reversal) in assay [6] (H69AR cells + 2 uM doxorubicin) is 9.33% (inactive). Besides, the inhibition in assay [7] was -6% (inactive); in assay [8] it was 4.68% (inactive).

For the molecule `CCn1c(SCC(=O)NCc2ccco2)nc2c(c1=O)SC(C)C2` (stereo not given), the viability in assay [1] was 95%; in assay [3], 95% (inactive); in assay [4], 103% (inactive); in assay [5], 91.3% (inactive); in assay [6] (setting [9]), 91.7%; in assay [6] (setting [10]) it was 91.3%. The Her2 level in assay [2] is 91% (inactive). Moreover, in assay [6] (H69AR cells + 2 uM doxorubicin), the differential viability (reversal) was -0.41% (inactive). Moreover, the inhibition in assay [7] is -4.4% (inactive); in assay [8], -0.98% (inactive).

In the case of `O=C1CN(C(=O)COC(=O)c2ccccc2NC(=O)c2ccco2)c2ccccc2N1`, the viability in assay [1] was 94%; in assay [3] it was 94% (inactive); in assay [4], 97.3% (inactive); in assay [5], 83.6% (inactive); in assay [6] (setting [9]) it was 97.6%; in assay [6] (setting [10]), 83.6%. Further, the Her2 level in assay [2] is 106% (inactive). The differential viability (reversal) in assay [6] (H69AR cells + 2 uM doxorubicin) is -14.1% (inactive). Moreover, the results for the inhibition in assay [7] and in assay [8] were -5.95% (inactive) and -0.49% (inactive), respectively.

With `Cn1c(=O)[nH]c(=O)c2c1nc(N1CCNCC1)n2CCOc1ccccc1`, the viability in assay [1] is 79.5%; in assay [3] it was 79.5% (inactive); in assay [4], 81.1% (inactive); in assay [5], 82% (inactive); in assay [6] (setting [9]), 90.6%; in assay [6] (setting [10]), 82%. For the same molecule, the Her2 level in assay [2] is 108% (inactive). Besides, in assay [6] (H69AR cells + 2 uM doxorubicin), the differential viability (reversal) is -8.6% (inactive). The inhibition was 4.32% (inactive) in assay [7] and 10.8% (inactive) in assay [8].

`COCCNC(=O)c1cc2c(-c3ccccc3F)nn(C)c2s1`: the viability is 109% in assay [1]; 109% (inactive) in assay [3]; 60.9% (inactive) in assay [4]; 93.9% (inactive) in assay [5]; 69.3% in assay [6] (setting [9]); 93.9% in assay [6] (setting [10]). In addition, the Her2 level in assay [2] was 74% (inactive). Moreover, the differential viability (reversal) in assay [6] (H69AR cells + 2 uM doxorubicin) is 24.6% (inactive). For the same molecule, the inhibition is -6.53% (inactive) in assay [7] and -2.42% (inactive) in assay [8].

On to `CC1CCc2c(sc(N)c2C(N)=O)C1` (stereo not given), for which the viability in assay [1] is 95.5%; in assay [3], 95.5% (inactive); in assay [4] it was 86.7% (inactive); in assay [5], 91.5% (inactive); in assay [6] (setting [9]), 84.9%; in assay [6] (setting [10]), 91.5%. For the same molecule, the Her2 level in assay [2] was 81% (inactive). In addition, the differential viability (reversal) in assay [6] (H69AR cells + 2 uM doxorubicin) was 6.62% (inactive). Further, the inhibition is -0.26% (inactive) in assay [7] and 4.5% (inactive) in assay [8].

As to `COC(=O)c1cc(=O)nc2sc(-c3cccs3)nn12`, the viability was 115% in assay [1]; 115% (inactive) in assay [3]; 84% (inactive) in assay [4]; 93.4% (inactive) in assay [5]; 85.2% in assay [6] (setting [9]); 93.4% in assay [6] (setting [10]). Moreover, the Her2 level in assay [2] was 85% (inactive). In assay [6] (H69AR cells + 2 uM doxorubicin), the differential viability (reversal) was 8.2% (inactive). Further, the inhibition in assay [7] was -4.86% (inactive); in assay [8] it was 5.24% (inactive).

With `CC(=O)c1ccc(Oc2cc(C)nc(-n3nc(C)cc3C)n2)cc1`, the viability is 107% in assay [1]; 107% (inactive) in assay [3]; 51.7% (inactive) in assay [4]; 29.4% (active) in assay [5]; 66.2% in assay [6] (setting [9]); 29.4% in assay [6] (setting [10]). Besides, in assay [2], the Her2 level is 96% (inactive). The differential viability (reversal) in assay [6] (H69AR cells + 2 uM doxorubicin) is -36.8% (inactive). Further, the inhibition in assay [7] was -5.87% (inactive); in assay [8], -2.1% (inactive).

Take `COc1ccc(CC(=O)Nc2c3c(nn2-c2cccc(Cl)c2)CS(=O)(=O)C3)cc1`: the viability is 84.5% in assay [1]; 84.5% (inactive) in assay [3]; 104% (inactive) in assay [4]; 90.2% (inactive) in assay [5]; 89.1% in assay [6] (setting [9]); 90.2% in assay [6] (setting [10]). The Her2 level in assay [2] is 89% (inactive). Moreover, the differential viability (reversal) in assay [6] (H69AR cells + 2 uM doxorubicin) is 1.1% (inactive). The inhibition in assay [7] is -6.8% (inactive); in assay [8] it was 3.06% (inactive).
